Shown are actives, neighbours in structure and some others; about 4% of the full set was active somewhere.
DAGLB inhibitor = blocks human DAGLB lipase activity; 0.059% of 340,000 active; inhibition, % at 5.17 µM; HEK293T DAGLB membrane lysate, EnzChek fluorogenic substrate; Q8NCG7; in the data active = inhibition above about 34%;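 note: 0% = enzyme with vehicle and 100% = wells lacking enzyme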
TAAR1 antagonist = antagonists of human TAAR1. Q96RJ0. CHO RD-HGA16 TAAR1, Fluo-8 calcium fluorescence, antagonist. inhibition, % at 3 µM. 1.5% of 360,000 active;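 active = inhibition above a per-plate cutoff, the mean inhibition of test compounds on that plate plus 3 SD, cut at about 49% in these data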;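 note: 0% = DMSO plus EC80 beta-PEA response and 100% = DMSO alone without agonist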
Target sequence (Q96RJ0 whole entry, looked up): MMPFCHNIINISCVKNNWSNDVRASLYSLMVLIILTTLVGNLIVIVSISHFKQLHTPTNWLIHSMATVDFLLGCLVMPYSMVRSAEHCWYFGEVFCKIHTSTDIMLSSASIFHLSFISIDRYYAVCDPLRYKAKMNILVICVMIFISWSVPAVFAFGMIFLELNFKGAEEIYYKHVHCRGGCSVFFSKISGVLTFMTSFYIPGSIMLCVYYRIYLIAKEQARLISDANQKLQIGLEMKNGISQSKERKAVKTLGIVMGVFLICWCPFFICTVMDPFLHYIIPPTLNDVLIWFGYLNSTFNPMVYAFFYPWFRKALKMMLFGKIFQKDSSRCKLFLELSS
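System: RD-HGA16 CHO cells with stable hTAAR1 and Gα16 | Probe or stimulus: EC80 β-phenethylamine stimulus | Dosing: 3 µM, single point | Times: Dye loading 75 min at 37 °C, then 30 min room temperature | Measured by: Fluo-8 calcium-sensitive fluorescence | Read-out basis: % inhibition of agonist calcium response | Replicates: n of 1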
GPR7 antag = blocks human GPR7 receptor signaling; P48145; GPR7-expressing cells, fluorescence antagonist assay; inhibition, % at 4.4 µM; 1.1% of 290,000 active; in the data active = inhibition above about 16%, passing the limit was not always enough;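 note: cells stimulated with the agonist NPW; 0% = agonist with vehicle and 100% = vehicle without agonist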
Target sequence (P48145 whole entry, looked up): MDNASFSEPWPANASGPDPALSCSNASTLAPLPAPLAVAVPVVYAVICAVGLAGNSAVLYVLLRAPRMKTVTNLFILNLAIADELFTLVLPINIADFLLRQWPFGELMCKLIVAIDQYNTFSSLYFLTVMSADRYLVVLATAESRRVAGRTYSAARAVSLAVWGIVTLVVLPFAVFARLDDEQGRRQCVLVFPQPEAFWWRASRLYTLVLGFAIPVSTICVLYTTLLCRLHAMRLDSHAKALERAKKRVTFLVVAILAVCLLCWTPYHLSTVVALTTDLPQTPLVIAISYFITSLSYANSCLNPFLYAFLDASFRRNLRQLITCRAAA
MPTP inh = permeability transition pore inhibition. isolated mouse mitochondria, Ca2+ swelling absorbance, 30 min. inhibition, % at 10 µM. 1.4% of 360,000 active;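 active = inhibition of 50% or more, scaled per plate between neutral and stimulator controls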;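 note: 0% = DMSO wells given calcium and 100% = 1 mM EGTA wells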
TAAR1 agonist = agonists of human TAAR1 | CHO RD-HGA16 TAAR1, Fluo-8 calcium fluorescence; vehicle wells 0%, saturating PEA agonist 100% | activation, % at 3 µM | 0.99% of 360,000 active | AID 624467;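 active = activation above the mean activation of all test compounds in the run plus 3 SD, cut at about 38% in these data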
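Assay system: CHO-derived RD-HGA16 cells with stable Gα16 and human TAAR1; timing: 17-24 h seeding, 75 min 37 °C dye, 30 min RT; read-out: % activation from peak over basal fluorescence ratio, DMSO-to-PEA scaled; measured by: kinetic Fluo-8 calcium fluorescence; benchmarks: low control DMSO, high control PEA (EC100); doses: 3 µM single concentration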
TAAR1 ag conf = confirmation of human TAAR1 agonists; CHO RD-HGA16 TAAR1, Fluo-8 calcium fluorescence; scaled: DMSO 0%, maximal phenethylamine 100%; activation, % at 3 µM; shares compounds with TAAR1 agonist; 82% of 2,400 active;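 active = activation above a cutoff set at the run's mean compound activation plus 3 SD, cut at about 39% in these data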
Ga16 ag counter = nonselective agonist in parental cells, TAAR1 agonist counter-screen | shares compounds with TAAR1 agonist | CHO-Ga16 parental, Fluo-8 calcium fluorescence; normalized to maximal ATP response, DMSO zero | activation, % at 3 µM | 50% of 2,400 active | AID 651787;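 active = activation above the run cutoff, the mean activation over all tested wells plus 3 SD, cut at about 12% in these data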;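 note: 0% = DMSO wells and 100% = maximal ATP response on the peak over basal ratio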
TAAR1 desensitize = counter-screen for human TAAR1 agonists: agonists that desensitize TAAR1; shares compounds with TAAR1 agonist; CHO RD-HGA16 hTAAR1, Fluo-8 calcium, beta-PEA response inhibition; inhibition, % at 3 µM; 46% of 2,400 active; AID 651951;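 active = inhibition above the run cutoff, the mean inhibition of all test compounds plus 3 SD, cut at about 49% in these data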;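 note: beta-PEA stimulus applied at its EC80; loss of beta-PEA calcium signal after compound pretreatment read as receptor desensitization; 0% = DMSO with beta-PEA at EC80 and 100% = DMSO alone without agonist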
Ga16 nonsel ant = counter-screen for TAAR1 agonists: nonselective Ga16 antagonists; shares compounds with TAAR1 agonist; CHO-Ga16 ATP-induced calcium, Fluo-8 fluorescence; inhibition, % at 3 µM; 39% of 2,400 active;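 active = inhibition above the plate's mean compound inhibition plus 3 SD, computed per plate, cut at about 22% in these data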;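 note: 0% = EC80 ATP with DMSO and 100% = DMSO wells without ATP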
An asterisk follows results filed as active.

Screening C/C=C/c1ccc(OCC(O)CNCCc2ccc(OC)cc2)c(OC)c1 (centres undefined) returned DAGLB inhibitor 1.7, TAAR1 antagonist 11.9, GPR7 antag 3.6, MPTP inh 1.2, TAAR1 agonist 63.5*, TAAR1 ag conf 95.8*, Ga16 ag counter 28.6*, TAAR1 desensitize 46.0 and Ga16 nonsel ant 11.0.
Screening COC(=O)C1=C(C)N(Cc2cccc(C(F)(F)F)c2)C(=NCc2ccc(OC)cc2)NC1c1ccc(Cl)cc1 (centres undefined) returned TAAR1 antagonist 42.7 and TAAR1 agonist 28.9.
O=C(NCCc1ccccc1)C(=O)NCC1OCCN1S(=O)(=O)c1ccc2c(c1)OCCO2 (centres undefined) was read as DAGLB inhibitor 2.7, TAAR1 antagonist 32.8, GPR7 antag 3.0, MPTP inh 2.0, TAAR1 agonist 58.4*, TAAR1 ag conf 77.0*, Ga16 ag counter 5.7, TAAR1 desensitize 58.1* and Ga16 nonsel ant 20.7.
For CC(=O)N1CCN(C(=O)c2cc3ccccc3o2)CC1 the results were DAGLB inhibitor 0.0, TAAR1 antagonist 7.6, GPR7 antag -8.5, MPTP inh 0.1 and TAAR1 agonist -3.8.
N=c1c2c(-c3ccccc3)c(-c3ccccc3)n(Cc3ccccc3)c2ncn1CCO was read as DAGLB inhibitor 3.3, TAAR1 antagonist -14.7, GPR7 antag 16.9, MPTP inh 0.0, TAAR1 agonist 59.4*, TAAR1 ag conf 49.5*, Ga16 ag counter 20.2*, TAAR1 desensitize 14.7 and Ga16 nonsel ant 11.9.
Screening O=C(CCCn1c(=S)[nH]c2cc3c(cc2c1=O)OCO3)NCCc1ccccc1Cl returned DAGLB inhibitor -4.1, TAAR1 antagonist -12.5, GPR7 antag 0.8, MPTP inh -1.3, TAAR1 agonist 52.2*, TAAR1 ag conf 20.8, Ga16 ag counter 0.1, TAAR1 desensitize 8.5 and Ga16 nonsel ant 2.3.
Screening COc1ccc(C[C@@H]2CN3C(=NC[C@@H]3C)N2CCNC(=O)c2ccc(C)c(Br)c2)cc1 returned DAGLB inhibitor 2.9, TAAR1 antagonist 4.2, GPR7 antag -8.0, MPTP inh 18.8, TAAR1 agonist 44.7*, TAAR1 ag conf 53.9*, Ga16 ag counter 14.7*, TAAR1 desensitize 6.2 and Ga16 nonsel ant 10.8.
Cc1ccc(N2CN(CCC3=CCCCC3)CNC2=S)cc1 was read as DAGLB inhibitor -3.2, TAAR1 antagonist -2.3, GPR7 antag 2.4, MPTP inh 1.3, TAAR1 agonist 49.2*, TAAR1 ag conf 55.5*, Ga16 ag counter 1.9, TAAR1 desensitize 9.7 and Ga16 nonsel ant 8.7.
Cc1cc(C)nc(OC(C(=O)O)C(OCc2ccccc2)(c2ccccc2)c2ccccc2)n1 (centres undefined) was read as DAGLB inhibitor 7.1, TAAR1 antagonist 1.9, GPR7 antag -10.3, MPTP inh 0.4, TAAR1 agonist 113.0*, TAAR1 ag conf 135.6*, Ga16 ag counter 58.3*, TAAR1 desensitize 8.7 and Ga16 nonsel ant -7.0.
Cc1cc(C)nc(OC(C(=O)O)C(OCCC(C)C)(c2ccccc2)c2ccccc2)n1 (centres undefined) was read as DAGLB inhibitor 7.5, TAAR1 antagonist 17.7, GPR7 antag 1.6, MPTP inh 0.4, TAAR1 agonist 88.8*, TAAR1 ag conf 126.7*, Ga16 ag counter 92.2*, TAAR1 desensitize 30.3 and Ga16 nonsel ant 13.0.
For NCCCC[C@H]1CN=C(N)N1CC1CCCCC1 the results were DAGLB inhibitor 1.1, TAAR1 antagonist 3.5, MPTP inh 1.5 and TAAR1 agonist 4.6.
N#C/C(=C/c1ccc(N2CCCCC2)o1)C(=O)Nc1ccc2ccccc2c1 was read as DAGLB inhibitor -151.5, TAAR1 antagonist 107.1*, GPR7 antag 14.3, MPTP inh 4.4, TAAR1 agonist 268.2*, TAAR1 ag conf 199.2*, Ga16 ag counter 223.2*, TAAR1 desensitize 93.4* and Ga16 nonsel ant 94.7*.
For CCOc1ccc2noc3c2c1C(=O)c1ccccc1-3 the results were DAGLB inhibitor -156.3, TAAR1 antagonist 42.9, GPR7 antag -3.0, MPTP inh -0.1, TAAR1 agonist 68.5*, TAAR1 ag conf 26.2, Ga16 ag counter 35.6*, TAAR1 desensitize 28.5 and Ga16 nonsel ant 40.5*.
For CC(C)Cn1c(N)c(C(=O)COC(=O)c2ccc(O)cc2)c(=O)n(C)c1=O the results were DAGLB inhibitor -1.4, TAAR1 antagonist 9.8, GPR7 antag 1.6, MPTP inh 2.7 and TAAR1 agonist 3.9.
Screening COc1cccc2c(=O)n(CC(=O)Nc3cccc(F)c3)ccc12 returned DAGLB inhibitor -9.4, TAAR1 antagonist 25.7, GPR7 antag -10.4, MPTP inh -0.5, TAAR1 agonist 60.8*, TAAR1 ag conf 45.9*, Ga16 ag counter 40.1*, TAAR1 desensitize 16.0 and Ga16 nonsel ant 11.5.
`CN(C)CCSc1nnc2[nH]c3ccccc3c2n1` gave DAGLB inhibitor 0.1, TAAR1 antagonist 5.7, GPR7 antag 1.1, MPTP inh -0.3, TAAR1 agonist 43.5*, TAAR1 ag conf 83.1*, Ga16 ag counter 0.1, TAAR1 desensitize 41.1 and Ga16 nonsel ant -1.6.
For CCn1c(O)c(N=NC(=O)CNC(=O)c2cccnc2)c2ccccc21 the results were DAGLB inhibitor -1.8, TAAR1 antagonist -0.4, MPTP inh -1.3 and TAAR1 agonist 0.8.
`COC(=O)c1ccccc1COc1cccn2c(N(C)Cc3cccs3)c(C)nc12` gave TAAR1 antagonist 45.1, MPTP inh 31.0 and TAAR1 agonist 7.5.
CCCCCC(=O)N1C[C@H](O)[C@@H](n2cc(C3CC3)nn2)C[C@@H]1c1ccc(Cl)cc1 was read as DAGLB inhibitor -1.3, TAAR1 antagonist -5.3, MPTP inh 0.7 and TAAR1 agonist -0.2.
Screening CCOC(=O)c1ccc(S(=O)(=O)N2CCC(C(=O)NCC3COc4ccccc4O3)CC2)cc1 (centres undefined) returned DAGLB inhibitor -3.6, TAAR1 antagonist 17.4, MPTP inh 1.4 and TAAR1 agonist 3.6.
`Cc1ccc([C@@H]2C[C@H]3[C@@H](CN2S(=O)(=O)c2ccc(Cl)cc2)C(=O)C[C@@H](c2ccc(Cl)cc2)N3S(=O)(=O)c2ccccc2C)cc1` gave DAGLB inhibitor -17.1, TAAR1 antagonist -16.3, MPTP inh 0.7 and TAAR1 agonist 3.1.
